The nature of series [1]: Metabolic stability in 80% human plasma assessed as compound remaining at 5 mg/ml measured at 30 mins by HPLC analysis. It counts as ADME, cell-free. Conditions: read-out: Stability. An outline of the steps:
(§1)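 Human plasma at 80%, diluted with isotonic phosphate buffer pH 7.4, 37 °C in a water bath. Compound stock is 5 mg/ml in THF, diluted 1:10 into the plasma. Samples were taken at 0, 15, 30, 60 and 120 min, quenched in ACN, centrifuged 5 min, and the supernatant analysed by HPLC for ester remaining.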

Series [2] deals with A549. As to the kind of experiment: Cytotoxicity against human A549 cells after 48 hrs by MTT assay. The series is classed as functional, cell-based. An outline of the steps:
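A549 cells grown in RPMI with 5% FBS and 1% penicillin-streptomycin. Seeded at 4000 cells/well, attached overnight, then exposed to compound at 0.01–100 µmol for 48 h. MTT added for 4 h, formazan dissolved in DMSO, absorbance read at 570 nm. Mean of at least three independent experiments, each in triplicate.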
(In general: Formazan colour is commonly taken as a measure of viable cells.)

Series [3] can be described thus: Metabolic stability in 80% human plasma assessed as compound remaining at 5 mg/ml measured at 120 mins by HPLC analysis. Conditions: read-out: Stability. The series is classed as ADME, cell-free. An outline of the steps: as §1
A short description of series [4]: Inhibition of TNF-alpha-induced NF-kappaB (unknown origin) activation transfected in human A549 cells after 7 hrs by bright-glo luciferase reporter gene assay. It counts as cell-based. An outline of the steps:
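A549 cells co-transfected with pNF-κB-Luc and pSV-β-galactosidase (internal control) using lipofectamine. Medium changed at 6 h, cells cultured a further 6 h, then given TNF-α 15 ng/ml and compound together for 7 h. Read-out is Bright-Glo luciferase, corrected for background and viability and expressed relative to TNF-α-only cells. IC50 from a variable-slope sigmoidal fit.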
(In general: A reporter such as luciferase makes a cellular process visible.)

Series [5] can be described thus: Metabolic stability in 80% human plasma assessed as compound remaining at 5 mg/ml measured at 15 mins by HPLC analysis. The series is classed as ADME, cell-free. Conditions: read-out: Stability. An outline of the steps:
as §1

Series [6] is described as follows: Chemical stability in simulated gastric fluid assessed as compound remaining at 5 mg/ml at pH 2 measured at 2 hrs by HPLC analysis. It counts as physicochemical. Conditions: read-out: Stability. An outline of the steps:
(§2)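 Stability in simulated gastric fluid, HCl buffer pH 2, 37 °C in a water bath. Compound stock is 5 mg/ml in THF, diluted 1:10 into buffer. Samples were taken at 0, 2, 5, 8 and 12 h, diluted with ACN and analysed by HPLC. % remaining = peak area at each time / peak area at 0 min × 100.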

The test system of series [7] is A549. As to the kind of experiment: Cytotoxicity against human A549 cells transfected with NF-kappaB assessed as reduction of cell viability relative to control. Further details: concentration or dose not given beside the values. The series is classed as cell-based.
Series [8] in a line: Metabolic stability in 80% human plasma assessed as compound remaining at 5 mg/ml measured at 60 mins by HPLC analysis. Conditions: read-out: Stability. It counts as ADME, cell-free. An outline of the steps: as §1
A short description of series [9]: Chemical stability in simulated gastric fluid assessed as compound remaining at 5 mg/ml at pH 2 measured at 12 hrs by HPLC analysis. It counts as physicochemical. Conditions: read-out: Stability. An outline of the steps:
as §2

In series [10] the target is T1, Inhibitor of nuclear factor kappa-B kinase subunit beta (Homo sapiens, UniProt O14920).
T1 sequence (O14920 whole entry): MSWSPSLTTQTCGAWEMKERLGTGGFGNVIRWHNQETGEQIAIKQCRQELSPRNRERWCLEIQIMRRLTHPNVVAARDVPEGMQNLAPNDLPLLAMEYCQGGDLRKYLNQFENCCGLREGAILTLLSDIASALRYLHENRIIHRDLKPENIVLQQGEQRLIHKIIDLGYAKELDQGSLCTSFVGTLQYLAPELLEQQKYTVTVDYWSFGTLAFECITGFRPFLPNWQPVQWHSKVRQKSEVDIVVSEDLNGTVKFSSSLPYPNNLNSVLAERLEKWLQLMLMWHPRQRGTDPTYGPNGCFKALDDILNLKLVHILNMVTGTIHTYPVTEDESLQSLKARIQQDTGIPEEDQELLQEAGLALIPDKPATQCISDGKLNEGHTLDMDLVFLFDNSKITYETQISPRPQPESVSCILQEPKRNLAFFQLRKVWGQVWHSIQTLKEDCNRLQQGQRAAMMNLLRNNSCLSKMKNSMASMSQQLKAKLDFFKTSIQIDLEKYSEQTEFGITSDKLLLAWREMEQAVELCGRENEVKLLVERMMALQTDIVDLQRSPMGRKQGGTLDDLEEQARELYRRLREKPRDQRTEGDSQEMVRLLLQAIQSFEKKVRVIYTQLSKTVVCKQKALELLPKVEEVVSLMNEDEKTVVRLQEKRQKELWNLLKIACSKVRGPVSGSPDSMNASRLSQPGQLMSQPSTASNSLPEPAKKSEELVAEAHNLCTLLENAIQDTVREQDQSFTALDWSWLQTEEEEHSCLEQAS
Description: Inhibition of FLAG-tagged human recombinant IKKbeta phosphorylation expressed in baculovirus infected insect Sf9 cells after 1 hr by luminescence assay. An outline of the steps: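 Kinase reaction ran 1 h at room temperature with bacterially expressed GST-IkBα substrate and 500 nmol ATP, in 25 mmol/l HEPES pH 7.5, 10 mmol/l Mg acetate, 1 mmol DTT, 0.01% BSA and 0.01% Tween20. Stopped with equal volume Kinase-Glo, 10 min RT, then luminescence of remaining ATP read.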

The nature of series [11]: Chemical stability in simulated gastric fluid assessed as compound remaining at 5 mg/ml at pH 2 measured at 8 hrs by HPLC analysis. It counts as physicochemical. Conditions: read-out: Stability. An outline of the steps: as §2
A short description of series [12]: Chemical stability in simulated gastric fluid assessed as compound remaining at 5 mg/ml at pH 2 measured at 5 hrs by HPLC analysis. It counts as physicochemical. Conditions: read-out: Stability. An outline of the steps:
as §2

As to `C/C=C(\C)C(=O)O[C@@H]1CC(C)(C)C[C@H]2C3=CC[C@@H]4[C@@]5(C)CC[C@H](OC(=O)/C=C/c6ccccc6)C(C)(C)[C@@H]5CC[C@@]4(C)[C@]3(C)CC[C@@]12C(=O)O`, the remaining at 0.5 h, 5 mg/ml in series [1] turned out to be 54.7%. Further, the figures for the IC50 (in the series on A549 [2]; in series [4]; in [10]) were 0.12 µmol, 0.56 µmol and 1.2 µmol, respectively. The remaining at 2 h, 5 mg/ml in series [3] was 36.8%; in series [6], 96.4%. Further, in series [5], the remaining at 0.25 h, 5 mg/ml was found to be 74.2%. Also, the Activity in the series with A549 [7] was < 5%. Also, in series [8], the remaining at 1 h, 5 mg/ml stood at 46.8%. Further, the remaining at 12 h, 5 mg/ml in series [9] was 76.6%. Further, in [11], the remaining at 8 h, 5 mg/ml is 84.7%. Also, the remaining at 5 h, 5 mg/ml in series [12] was 90.7%.
On to `CC(C)=CC(=O)O[C@@H]1CC(C)(C)C[C@H]2C3=CC[C@@H]4[C@@]5(C)CC[C@H](OC(=O)/C=C/c6ccccc6)C(C)(C)[C@@H]5CC[C@@]4(C)[C@]3(C)CC[C@@]12C(=O)O`, for which the remaining at 0.5 h, 5 mg/ml in series [1] amounted to 55.5%. In addition, the IC50 with A549 [2] came to 0.08 µmol; in series [4], 0.42 µmol; in series [10], 0.94 µmol. Moreover, the remaining at 2 h, 5 mg/ml in series [3] was 39.2%; in series [6], 97.2%. Moreover, in series [5], the remaining at 0.25 h, 5 mg/ml worked out at 74.7%. In addition, the Activity in the series with A549 [7] is < 5%. The remaining at 1 h, 5 mg/ml in series [8] was 48.1%. Also, the remaining at 12 h, 5 mg/ml in series [9] is 81%. Moreover, in series [11], the remaining at 8 h, 5 mg/ml is 87.6%. The remaining at 5 h, 5 mg/ml in series [12] was 92.5%.
With `C/C=C(/C)C(=O)O[C@@H]1CC(C)(C)C[C@H]2C3=CC[C@@H]4[C@@]5(C)CC[C@H](O)C(C)(C)[C@@H]5CC[C@@]4(C)[C@]3(C)CC[C@@]12C(=O)O` [Reduced Lantadene A], the IC50 in the series on A549 [2] turned out to be 0.79 µmol; in series [4], 0.98 µmol; in [10] it was 2.62 µmol. Also, the Activity in the series with A549 [7] is on record as < 5%.
The like results for `CC(C)=CC(=O)O[C@@H]1CC(C)(C)C[C@H]2C3=CC[C@@H]4[C@@]5(C)CC[C@H](O)C(C)(C)[C@@H]5CC[C@@]4(C)[C@]3(C)CC[C@@]12C(=O)O` [Reduced Lantadene B] were, in that order, 0.43 µmol, 1.02 µmol, 4.24 µmol and < 5%.
